Reference: ChEMBL document CHEMBL3616437, “Thiazole compounds with activity against Cryptococcus gattii and Cryptococcus neoformans in vitro” (Eur J Med Chem, 2015)
Converted amounts (≈) assume the structure as drawn.

Tests used:
[1] = system: Cryptococcus neoformans; assay: Antifungal activity against Cryptococcus neoformans WP after 48 to 72 hrs by broth microdilution method; assay type: functional
Summary of the method: (§1)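 CLSI M27-A3 broth microdilution. Isolates subcultured twice on SDA, 48 h at 35°C. Saline suspension adjusted to 70% transmittance at 530 nm, then diluted to 1-5 x10^3 cells/mL in RPMI with L-glutamine, 0.165 M MOPS, pH 7.0. Compounds in DMSO, tested at […]. 35°C for 48-72 h. MIC read visually as the lowest concentration giving an optically clear well.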

[2] = system: Cryptococcus gattii species complex; assay: Antifungal activity against Cryptococcus gattii L24/01 after 48 to 72 hrs by broth microdilution method; assay type: functional, Cryptococcus bacillisporus
Summary of the method: (§2)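 CLSI M27-A3 broth microdilution in RPMI with L-glutamine, buffered to pH 7.0 with 0.165 M MOPS. Colonies grown twice on SDA, 48 h at 35°C. Inoculum set to 70% transmittance at 530 nm, then diluted to 1-5 x10^3 cells/mL. Test agents dissolved in DMSO, serially diluted, tested at 0.1 to 62.5 µM. Plates held at 35°C for 48-72 h. MIC is the lowest concentration giving an optically clear well, read visually against drug-free growth controls.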

[3] = system: Cryptococcus gattii species complex; assay: Antifungal activity against Cryptococcus gattii LMM818 after 48 to 72 hrs by broth microdilution method; assay type: functional, Cryptococcus bacillisporus; summary of the method: as §2
[4] = system: Vero; assay: Cytotoxicity against African green monkey Vero cells assessed as cell viability measured after 48 hrs by MTT assay; assay type: cell-based; details: Chlorocebus sabaeus
Summary of the method: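 VERO cells in D-MEM with 5% FBS, used up to 20 passages. Seeded 1 x 10^4 cells/well, pre-incubated 24 h at 37°C. Exposed 48 h at 37°C, 5% CO2, to eight nonserial dilutions from 100 to 0.0128 µM, with 0.5% DMSO control. MTT reduction read-out, corrected for background and blank. IC50 reported as median with 95% CI. Triplicate, two independent experiments.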

[5] = system: Cryptococcus gattii species complex; assay: Antifungal activity against Cryptococcus gattii 547/OTTI-97-PI-10 after 48 to 72 hrs by broth microdilution method; assay type: functional, Cryptococcus bacillisporus; summary of the method: as §2
[6] = system: Cryptococcus gattii species complex; assay: Antifungal activity against Cryptococcus gattii ICB181 after 48 to 72 hrs by broth microdilution method; assay type: functional, Cryptococcus bacillisporus; summary of the method: as §2
[7] = Selectivity index, ratio of IC50 for C57BL/6 mouse peritoneal macrophages to MIC for Cryptococcus neoformans ATCC 24067
Summary of the method: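 SI = IC50/MIC. Thioglycollate-elicited peritoneal macrophages from C57BL/6 mice are seeded at 1 x 10^5/well. They are exposed for 48 h at 37°C to eight concentrations from 100 to 0.0128 µM. Viability read by MTT versus 0.5% DMSO control, triplicate in two experiments.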

[8] = Cytotoxicity against C57BL/6 mouse peritoneal macrophages assessed as cell viability measured after 48 hrs by MTT assay; assay type: cell-based; details: C57BL/6, Peritoneal macrophage cell
Summary of the method: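 Thioglycollate-elicited peritoneal macrophages from male C57BL/6 mice, 6–8 weeks old, in RPMI with 10% FBS. Seeded 1 x 10^5 cells/well, pre-incubated 24 h at 37°C. Exposed 48 h at 37°C, 5% CO2, to eight nonserial dilutions from 100 to 0.0128 µM, with 0.5% DMSO control. MTT read-out, % inhibition versus DMSO control. IC50 reported as median with 95% CI. Triplicate, two independent experiments.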

[9] = system: Cryptococcus gattii species complex; assay: Antifungal activity against Cryptococcus gattii 23/10993 after 48 to 72 hrs by broth microdilution method; assay type: functional, Cryptococcus bacillisporus; summary of the method: as §2
[10] = system: Cryptococcus gattii species complex; assay: Antifungal activity against Cryptococcus gattii 135L/03 after 48 to 72 hrs by broth microdilution method; assay type: functional, Cryptococcus bacillisporus; summary of the method: as §2
[11] = system: Cryptococcus neoformans; assay: Antifungal activity against Cryptococcus neoformans ATCC 28957 after 48 to 72 hrs by broth microdilution method; assay type: functional; summary of the method: as §1
[12] = system: Cryptococcus neoformans; assay: Antifungal activity against Cryptococcus neoformans 96806 after 48 to 72 hrs by broth microdilution method; assay type: functional; summary of the method: as §1
[13] = system: Cryptococcus neoformans; assay: Antifungal activity against Cryptococcus neoformans LMM820 after 48 to 72 hrs by broth microdilution method; assay type: functional; summary of the method: as §1
[14] = system: Cryptococcus gattii species complex; assay: Antifungal activity against Cryptococcus gattii 1913ER after 48 to 72 hrs by broth microdilution method; assay type: functional, Cryptococcus bacillisporus; summary of the method: as §2
[15] = system: Cryptococcus neoformans; assay: Antifungal activity against Cryptococcus neoformans 28JF after 48 to 72 hrs by broth microdilution method; assay type: functional; summary of the method: as §1
[16] = system: Cryptococcus bacillisporus; assay: Antifungal activity against Cryptococcus gattii ATCC 32608 after 48 to 72 hrs by broth microdilution method; assay type: functional; summary of the method: as §2
[17] = system: Cryptococcus neoformans; assay: Antifungal activity against Cryptococcus neoformans CN31 after 48 to 72 hrs by broth microdilution method; assay type: functional; summary of the method: as §1
[18] = system: Cryptococcus neoformans; assay: Antifungal activity against Cryptococcus neoformans F10 after 48 to 72 hrs by broth microdilution method; assay type: functional; summary of the method: as §1
[19] = system: Cryptococcus neoformans; assay: Antifungal activity against Cryptococcus neoformans VM-MCMMPI after 48 to 72 hrs by broth microdilution method; assay type: functional; summary of the method: as §1
[20] = Selectivity index, ratio of IC50 for African green monkey Vero cells to MIC for Cryptococcus neoformans ATCC 24067; assay type: toxicity, cell-based
[21] = system: Cryptococcus gattii species complex; assay: Antifungal activity against Cryptococcus gattii L28/02 after 48 to 72 hrs by broth microdilution method; assay type: functional, Cryptococcus bacillisporus; summary of the method: as §2
[22] = system: Cryptococcus neoformans; assay: Antifungal activity against Cryptococcus neoformans ATCC 62066 after 48 to 72 hrs by broth microdilution method; assay type: functional
[23] = system: Cryptococcus neoformans; assay: Antifungal activity against Cryptococcus neoformans ATCC 24067 after 48 to 72 hrs by broth microdilution method; assay type: functional; summary of the method: as §1
[24] = system: Cryptococcus neoformans; assay: Ratio of compound MIC for Cryptococcus neoformans VM-MCMMPI in presence of fluconazole to compound MIC for Cryptococcus neoformans VM-MCMMPI in absence of fluconazole by checkerboard microtiter test; assay type: functional
Summary of the method: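 Checkerboard microdilution: eight two-fold dilutions of test compound (0.11 to 15.6 µM) crossed with amphotericin B (0.025 to 3.9 µM, in DMSO) or fluconazole (0.48 to 62.5 µM, in water). Inoculum per CLSI M27-A3 in RPMI-MOPS pH 7.0, 1-5 x10^3 cells/mL. Growth 48 to 72 h. Effective MIC is the combination concentration giving complete inhibition. FICs derived from MICs in combination versus alone.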

[25] = system: Cryptococcus gattii species complex; assay: Antifungal activity against Cryptococcus gattii 196L/03 after 48 to 72 hrs by broth microdilution method; assay type: functional, Cryptococcus bacillisporus; summary of the method: as §2
[26] = system: Cryptococcus gattii species complex; assay: Antifungal activity against Cryptococcus gattii L27/01 after 48 to 72 hrs by broth microdilution method; assay type: functional, Cryptococcus bacillisporus; summary of the method: as §2
[27] = system: Cryptococcus neoformans; assay: Antifungal activity against Cryptococcus neoformans 27JF after 48 to 72 hrs by broth microdilution method; assay type: functional; summary of the method: as §1
[28] = system: Cryptococcus neoformans; assay: Antifungal activity against Cryptococcus neoformans 5396 after 48 to 72 hrs by broth microdilution method; assay type: functional; summary of the method: as §1

COc1ccc(-c2csc(N/N=C/C3CCCCC3)n2)cc1
MFC [1]: 3.9 µM (≈ 1.23 µg/mL) | MIC [1]: 3.2 µM (≈ 1.01 µg/mL) | MFC [2]: 3.9 µM (≈ 1.23 µg/mL) | MIC [2]: 2.9 µM (≈ 0.915 µg/mL) | MFC [3]: 7.8 µM (≈ 2.46 µg/mL) | MIC [3]: 4.5 µM (≈ 1.42 µg/mL) | IC50 [4]: > 100 µM | MFC [5]: 3.9 µM (≈ 1.23 µg/mL) | MIC [5]: 2.6 µM (≈ 0.82 µg/mL) | MFC [6]: 1.9 µM (≈ 0.599 µg/mL) | MIC [6]: 1.4 µM (≈ 0.442 µg/mL) | Ratio [7]: 52.63 | IC50 [8]: > 100 µM | MFC [9]: 3.9 µM (≈ 1.23 µg/mL) | MIC [9]: 2.6 µM (≈ 0.82 µg/mL) | MFC [10]: 3.9 µM (≈ 1.23 µg/mL) | MIC [10]: 2.6 µM (≈ 0.82 µg/mL) | MFC [11]: 3.9 µM (≈ 1.23 µg/mL) | MIC [11]: 2.2 µM (≈ 0.694 µg/mL) | MFC [12]: 1.9 µM (≈ 0.599 µg/mL) | MIC [12]: 1.9 µM (≈ 0.599 µg/mL) | MFC [13]: 7.8 µM (≈ 2.46 µg/mL) | MIC [13]: 3.2 µM (≈ 1.01 µg/mL) | MFC [14]: 3.9 µM (≈ 1.23 µg/mL) | MIC [14]: 2.2 µM (≈ 0.694 µg/mL) | MFC [15]: 7.8 µM (≈ 2.46 µg/mL) | MIC [15]: 3.5 µM (≈ 1.1 µg/mL) | MFC [16]: 3.9 µM (≈ 1.23 µg/mL) | MIC [16]: 2.9 µM (≈ 0.915 µg/mL) | MFC [17]: 3.9 µM (≈ 1.23 µg/mL) | MIC [17]: 1.9 µM (≈ 0.599 µg/mL) | MFC [18]: 3.9 µM (≈ 1.23 µg/mL) | MIC [18]: 2.2 µM (≈ 0.694 µg/mL) | MFC [19]: 3.9 µM (≈ 1.23 µg/mL) | MIC [19]: 2.2 µM (≈ 0.694 µg/mL) | selectivity ratio [20]: 52.6 | MFC [21]: 7.8 µM (≈ 2.46 µg/mL) | MIC [21]: 4.2 µM (≈ 1.32 µg/mL) | MFC [22]: 7.8 µM (≈ 2.46 µg/mL) | MIC [22]: 1.9 µM (≈ 0.599 µg/mL) | MIC [23]: 1.9 µM (≈ 0.599 µg/mL) | fractional inhibitory concentration index (FICI) [24]: 4.46 | MFC [25]: 3.9 µM (≈ 1.23 µg/mL) | MIC [25]: 2.9 µM (≈ 0.915 µg/mL) | MFC [26]: 3.9 µM (≈ 1.23 µg/mL) | MIC [26]: 2.2 µM (≈ 0.694 µg/mL) | MFC [27]: 7.8 µM (≈ 2.46 µg/mL) | MIC [27]: 3.5 µM (≈ 1.1 µg/mL) | MFC [28]: 3.9 µM (≈ 1.23 µg/mL) | MIC [28]: 2.2 µM (≈ 0.694 µg/mL)

C(=N\Nc1nc(-c2ccccc2)cs1)/C1CCCCC1
MFC [1]: 3.9 µM (≈ 1.11 µg/mL) | MIC [1]: 2.2 µM (≈ 0.628 µg/mL) | MFC [2]: 3.9 µM (≈ 1.11 µg/mL) | MIC [2]: 1.4 µM (≈ 0.4 µg/mL) | MFC [3]: 3.9 µM (≈ 1.11 µg/mL) | MIC [3]: 2.2 µM (≈ 0.628 µg/mL) | IC50 [4]: > 100 µM | MFC [5]: 7.8 µM (≈ 2.23 µg/mL) | MIC [5]: 1.9 µM (≈ 0.542 µg/mL) | MFC [6]: 3.9 µM (≈ 1.11 µg/mL) | MIC [6]: 0.7 µM (≈ 0.2 µg/mL) | Ratio [7]: 111 | IC50 [8]: > 100 µM | MFC [9]: 7.8 µM (≈ 2.23 µg/mL) | MIC [9]: 1.9 µM (≈ 0.542 µg/mL) | MFC [10]: 3.9 µM (≈ 1.11 µg/mL) | MIC [10]: 1.9 µM (≈ 0.542 µg/mL) | MFC [11]: 7.8 µM (≈ 2.23 µg/mL) | MIC [11]: 1.2 µM (≈ 0.342 µg/mL) | MFC [12]: 3.9 µM (≈ 1.11 µg/mL) | MIC [12]: 1.9 µM (≈ 0.542 µg/mL) | MFC [13]: 1.9 µM (≈ 0.542 µg/mL) | MIC [13]: 1.7 µM (≈ 0.485 µg/mL) | MFC [14]: 7.8 µM (≈ 2.23 µg/mL) | MIC [14]: 1.4 µM (≈ 0.4 µg/mL) | MFC [15]: 7.8 µM (≈ 2.23 µg/mL) | MIC [15]: 2.7 µM (≈ 0.771 µg/mL) | MFC [16]: 1.9 µM (≈ 0.542 µg/mL) | MIC [16]: 1.4 µM (≈ 0.4 µg/mL) | MFC [17]: 1.9 µM (≈ 0.542 µg/mL) | MIC [17]: 1.4 µM (≈ 0.4 µg/mL) | MFC [18]: 3.9 µM (≈ 1.11 µg/mL) | MIC [18]: 1.7 µM (≈ 0.485 µg/mL) | MFC [19]: 3.9 µM (≈ 1.11 µg/mL) | MIC [19]: 1.4 µM (≈ 0.4 µg/mL) | selectivity ratio [20]: 111 | MFC [21]: 7.8 µM (≈ 2.23 µg/mL) | MIC [21]: 1.9 µM (≈ 0.542 µg/mL) | MFC [22]: 7.8 µM (≈ 2.23 µg/mL) | MIC [22]: 1.2 µM (≈ 0.342 µg/mL) | MIC [23]: 0.9 µM (≈ 0.257 µg/mL) | fractional inhibitory concentration index (FICI) [24]: 4.47 | MFC [25]: 3.9 µM (≈ 1.11 µg/mL) | MIC [25]: 1.4 µM (≈ 0.4 µg/mL) | MFC [26]: 1.9 µM (≈ 0.542 µg/mL) | MIC [26]: 1 µM (≈ 0.285 µg/mL) | MFC [27]: 7.8 µM (≈ 2.23 µg/mL) | MIC [27]: 2.4 µM (≈ 0.685 µg/mL) | MFC [28]: 1.9 µM (≈ 0.542 µg/mL) | MIC [28]: 1.4 µM (≈ 0.4 µg/mL)
